Tests used:
[1] = Ratio of AUC in bile to plasma withdrawn from hepatic vein in castrated pig at 0.2 mg/kg, iv by UPLC-tandem mass spectrometry; assay type: ADME, organism-based, Sus scrofa; parameters: dose 0.2 mg/kg, route intravenous; settings: male, read-out: Ratio AUC
Summary of the method: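 Bile collected 0-6 h and weighed; portal and hepatic vein plasma sampled. Analytes quantified by UPLC-MS/MS (finasteride-d9 internal standard, SRM). Bile AUC divided by plasma AUC for each vein.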

[2] = Drug excretion in castrated pig urine assessed as unchanged drug level at 0.2 mg/kg, iv measured during 6 hrs sampling by UPLC-tandem mass spectrometry; assay type: ADME, organism-based, Sus scrofa; parameters: dose 0.2 mg/kg, route intravenous; settings: in vivo
[3] = Apparent half-life of the terminal disposition phase in castrated pig plasma withdrawn from portal vein at 0.2 mg/kg, iv by UPLC-tandem mass spectrometry; assay type: ADME, organism-based, Sus scrofa; parameters: dose 0.2 mg/kg, route intravenous; settings: male, read-out: t1/2 lambda z (converted)
Summary of the method: (§1)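 Where ketoconazole was co-dosed, it was given at 10 mg/kg at the same jejunal site 20 min before. Plasma protein-precipitated with acetonitrile and analysed by UPLC-MS/MS (finasteride-d9). AUC0-6h, Cmax and t1/2 (ln2/λz) were derived by non- or compartmental analysis.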

[4] = Apparent half-life of the terminal disposition phase in castrated pig plasma withdrawn from femoral vein at 0.2 mg/kg, iv by UPLC-tandem mass spectrometry; assay type: ADME, organism-based, Sus scrofa; parameters: dose 0.2 mg/kg, route intravenous; settings: male, read-out: t1/2 lambda z (converted); summary of the method: as §1
Plasma [5] = assay: Drug metabolism in castrated pig plasma withdrawn from femoral vein assessed as omega-hydroxy finasteride metabolite formation by UPLC-tandem mass spectrometry; assay type: ADME, cell-free, Sus scrofa
Summary of the method: (§2)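 Plasma sampled 0-6 h from portal, hepatic and femoral veins. Analysed by acetonitrile precipitation with finasteride-d9 internal standard, then UPLC-MS/MS in SRM mode, m/z 389.41 → 271.94 for the ω-hydroxy metabolite.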

[6] = Cmax in castrated pig plasma withdrawn from femoral vein at 0.8 mg/kg administered as intrajejunal dose 20 mins after ketoconazole administration by UPLC-tandem mass spectrometry; assay type: ADME, organism-based, Sus scrofa; parameters: dose 0.8 mg/kg; settings: male; summary of the method: as §1
[7] = Ratio of AUC in bile to plasma withdrawn from portal vein in castrated pig at 0.8 mg/kg administered as intrajejunal dose 20 mins after ketoconazole administration by UPLC-tandem mass spectrometry; assay type: ADME, organism-based, Sus scrofa; parameters: dose 0.8 mg/kg; settings: male, read-out: Ratio AUC
Summary of the method: (§3)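 Bile collected 0-6 h and weighed; portal and hepatic vein plasma sampled. UPLC-MS/MS quantification against finasteride-d9 in SRM mode. Bile/plasma AUC ratio calculated per vein.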

[8] = Renal clearance in castrated pig at 0.2 mg/kg, iv by UPLC-tandem mass spectrometry; assay type: ADME, organism-based, Sus scrofa, Kidney; parameters: dose 0.2 mg/kg, route intravenous; settings: male, in vivo
Summary of the method: (§4)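 Urine collected 0-360 min into a closed bag, weighed and frozen at -20°C. […] Doses: iv 0.2 mg/kg bolus via central vein catheter (n=3), or ij 0.8 mg/kg alone or 20 min after ij ketoconazole 10 mg/kg (n=5). Renal clearance derived from the amount excreted in urine over 0-6 h.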

[9] = Cmax in castrated pig bile at 0.2 mg/kg, iv by UPLC-tandem mass spectrometry; assay type: ADME, organism-based, Sus scrofa; parameters: dose 0.2 mg/kg, route intravenous; settings: male
[10] = Renal clearance in castrated pig at 0.8 mg/kg, administered as intrajejunal dose 20 mins after ketoconazole administration by UPLC-tandem mass spectrometry; assay type: ADME, organism-based, Sus scrofa, Kidney; parameters: dose 0.8 mg/kg; settings: male, in vivo; summary of the method: as §4
[11] = Apparent half-life of the terminal disposition phase in castrated pig plasma withdrawn from hepatic vein at 0.2 mg/kg, iv by UPLC-tandem mass spectrometry; assay type: ADME, organism-based, Sus scrofa; parameters: dose 0.2 mg/kg, route intravenous; settings: male, read-out: t1/2 lambda z (converted); summary of the method: as §1
[12] = Drug excretion in castrated pig urine assessed as omega-hydroxy finasteride metabolite formation by UPLC-tandem mass spectrometry; assay type: ADME, tissue-based, Sus scrofa
[13] = Tmax in castrated pig plasma withdrawn from hepatic vein at 0.8 mg/kg administered as intrajejunal dose 20 mins after ketoconazole administration by UPLC-tandem mass spectrometry; assay type: ADME, organism-based, Sus scrofa; parameters: dose 0.8 mg/kg; settings: male
Summary of the method: (§5)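 Portal, hepatic and femoral vein plasma sampled over 6 h and assayed by UPLC-MS/MS. Tmax read directly from the profiles. Terminal t1/2 calculated as ln2/λz by non- or compartmental analysis; values below LLOQ after Cmax excluded.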

Plasma [14] = assay: Drug metabolism in castrated pig plasma withdrawn from hepatic vein assessed as omega-hydroxy finasteride metabolite formation by UPLC-tandem mass spectrometry; assay type: ADME, cell-free, Sus scrofa; summary of the method: as §2
[15] = Ratio of AUC in bile to plasma withdrawn from hepatic vein in castrated pig at 0.8 mg/kg administered as intrajejunal dose 20 mins after ketoconazole administration by UPLC-tandem mass spectrometry; assay type: ADME, organism-based, Sus scrofa; parameters: dose 0.8 mg/kg; settings: male, read-out: Ratio AUC; summary of the method: as §3
[16] = Terminal half life in castrated pig plasma withdrawn from portal vein at 0.8 mg/kg administered as intrajejunal dose by UPLC-tandem mass spectrometry; assay type: ADME, organism-based, Sus scrofa; parameters: dose 0.8 mg/kg; settings: male, read-out: beta t1/2 (converted); summary of the method: as §5
[17] = Biliary excretion in castrated pig assessed as fraction of the dose excreted at 0.2 mg/kg, iv measured during 6 hrs sampling by UPLC-tandem mass spectrometry; assay type: ADME, organism-based, Sus scrofa; parameters: dose 0.2 mg/kg, route intravenous; settings: male, bile, read-out: Drug excretion
Sus scrofa [18] = assay: Hepatic clearance in castrated pig at 0.8 mg/kg, administered as intrajejunal dose by UPLC-tandem mass spectrometry; assay type: ADME, organism-based, Liver; parameters: dose 0.8 mg/kg; settings: in vivo, other
Summary of the method: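 Portal and hepatic vein plasma measured 0-6 h by UPLC-MS/MS. Extraction ratio derived from portal versus hepatic concentrations or AUCs; CLH then obtained as EH × liver blood flow 52 ml/min/kg × measured blood/plasma ratio.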

[19] = Terminal half life in castrated pig plasma withdrawn from hepatic vein at 0.8 mg/kg administered as intrajejunal dose by UPLC-tandem mass spectrometry; assay type: ADME, organism-based, Sus scrofa; parameters: dose 0.8 mg/kg; settings: male, read-out: beta t1/2 (converted); summary of the method: as §5
[20] = Drug excretion in castrated pig bile assessed as omega-hydroxy finasteride metabolite formation by UPLC-tandem mass spectrometry; assay type: ADME, tissue-based, Sus scrofa
[21] = Terminal half life in castrated pig plasma withdrawn from femoral vein at 0.8 mg/kg administered as intrajejunal dose by UPLC-tandem mass spectrometry; assay type: ADME, organism-based, Sus scrofa; parameters: dose 0.8 mg/kg; settings: male, read-out: beta t1/2 (converted); summary of the method: as §5
[22] = AUC (0 to 6 hrs) in castrated pig plasma withdrawn from portal vein at 0.8 mg/kg administered as intrajejunal dose by UPLC-tandem mass spectrometry; assay type: ADME, organism-based, Sus scrofa; parameters: time < 6 hr, dose 0.8 mg/kg; settings: male; summary of the method: as §1
[23] = Terminal half life in castrated pig plasma withdrawn from portal vein at 0.8 mg/kg administered as intrajejunal dose 20 mins after ketoconazole administration by UPLC-tandem mass spectrometry; assay type: ADME, organism-based, Sus scrofa; parameters: dose 0.8 mg/kg; settings: male, read-out: beta t1/2 (converted); summary of the method: as §5
[24] = Drug excretion in castrated pig urine assessed as fraction of the dose excreted at 0.8 mg/kg administered as intrajejunal dose 20 mins after ketoconazole administration measured during 6 hrs sampling by UPLC-tandem mass spectrometry; assay type: ADME, organism-based, Sus scrofa; parameters: dose 0.8 mg/kg; settings: male, read-out: Drug excretion
Sus scrofa [25] = assay: Absorption rate constant in castrated pig plasma withdrawn from portal vein at 0.8 mg/kg administered as intrajejunal dose 20 mins after ketoconazole administration by UPLC-tandem mass spectrometry; assay type: ADME, organism-based; parameters: dose 0.8 mg/kg; settings: in vivo, other
[26] = Oral absorption in human; assay type: ADME, organism-based; settings: in vivo
[27] = Tmax in castrated pig plasma withdrawn from hepatic vein at 0.8 mg/kg administered as intrajejunal dose by UPLC-tandem mass spectrometry; assay type: ADME, organism-based, Sus scrofa; parameters: dose 0.8 mg/kg; settings: male; summary of the method: as §5
[28] = Terminal half life in castrated pig plasma withdrawn from femoral vein at 0.8 mg/kg administered as intrajejunal dose 20 mins after ketoconazole administration by UPLC-tandem mass spectrometry; assay type: ADME, organism-based, Sus scrofa; parameters: dose 0.8 mg/kg; settings: male, read-out: beta t1/2 (converted); summary of the method: as §5
[29] = Tmax in castrated pig plasma withdrawn from portal vein at 0.8 mg/kg administered as intrajejunal dose by UPLC-tandem mass spectrometry; assay type: ADME, organism-based, Sus scrofa; parameters: dose 0.8 mg/kg; settings: male; summary of the method: as §5
[30] = Biliary excretion in castrated pig assessed as unchanged drug level at 0.2 mg/kg, iv measured during 6 hrs sampling by UPLC-tandem mass spectrometry; assay type: ADME, organism-based, Sus scrofa, Bile; parameters: dose 0.2 mg/kg, route intravenous; settings: in vivo
[31] = Cmax in castrated pig plasma withdrawn from portal vein at 0.8 mg/kg administered as intrajejunal dose 20 mins after ketoconazole administration by UPLC-tandem mass spectrometry; assay type: ADME, organism-based, Sus scrofa; parameters: dose 0.8 mg/kg; settings: male; summary of the method: as §1
[32] = Cmax in castrated pig bile at 0.8 mg/kg administered as intrajejunal dose by UPLC-tandem mass spectrometry; assay type: ADME, organism-based, Sus scrofa; parameters: dose 0.8 mg/kg; settings: male
[33] = AUC (0 to 6 hrs) in castrated pig plasma withdrawn from femoral vein at 0.2 mg/kg, iv by UPLC-tandem mass spectrometry; assay type: ADME, organism-based, Sus scrofa; parameters: time < 6 hr, dose 0.2 mg/kg, route intravenous; settings: male; summary of the method: as §1

Work on CC(C)(C)NC(=O)[C@H]1CC[C@H]2[C@@H]3CC[C@H]4NC(=O)C=C[C@]4(C)[C@H]3CC[C@]12C [FINASTERIDE] yielded a Kp [1] of 7, an Ae [2] of 0.02 µmol and a half-life [3] of 2.6 h. The half-life [4] was 3.4 h, the Drug metabolism (Plasma [5]) was “metabolite_not_detected” and the Cmax [6] was 1200 nM. For the same compound, the Kp at 20 min [7] was 0.7, the CL renal [8] was 14.4 mL/day/kg and the Cmax [9] was 500 nM. The CL renal at 20 min [10] was 8.64 mL/day/kg, the half-life [11] was 3.1 h and the Drug excretion [12] was “metabolite_not_detected”. The Tmax [13] was 1 h, the Drug metabolism (Plasma [14]) was “metabolite_not_detected” and the Kp at 20 min [15] was 6. It also gave a half-life [16] of 1.5 h, a dose excreted at 6 h [17] of 0.19% and a CLH (Sus scrofa [18]) of 36000 mL/day/kg. The half-life [19] was 1.7 h, the Drug excretion [20] was “metabolite_not_detected” and the half-life [21] was 1.6 h. The AUC(0-t) at 6 h [22] was 2.9 µM·h, the half-life [23] was 3.9 h and the dose excreted [24] was 0.08%. For the same compound, the ka (Sus scrofa [25]) was 29 h⁻¹, the Fa [26] was over 85% and the Tmax [27] was 0.5 h. The half-life [28] was 4 h, the Tmax [29] was 0.3 h and the Ae [30] was 0.032 µmol. It also gave a Cmax [31] of 3100 nM, a Cmax [32] of 1300 nM and an AUC(0-t) at 6 h [33] of 1.2 µM·h.

From ChEMBL document CHEMBL3525971 (Drug Metab Dispos, 2011)
